The structures appear in SMILES notation. pIC50: −log10 of the molar value. Active and inactive are the calls of the source. No cut-off for these calls is given here.

One data set deals with MCF-10A. As to the kind of experiment: Antiproliferative activity against human MCF-10A cells assessed as reduction in cell viability incubated for 48 hrs by MTT assay. Type of data set: cell-based. In outline:
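Cells seeded at 5 × 10³ per well, incubated overnight, then exposed to a range of compound concentrations for 48 h. MTT added for 4 h, medium replaced with DMSO, absorbance read at 570 nm. MCF-7, L-O2 grown in DMEM; MCF-10A, MCF-7/ADR in RPMI 1640. Three independent runs.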
In general terms: Tetrazolium dyes change colour on reduction, which living cells bring about.

Another data set concerns the target Tubulin (Homo sapiens) (UniProt P68371+Q9H4B7+P0DPH7+P68366+Q13509+Q71U36+P04350+Q3ZCM7+P07437+P68363+Q9BQE3+Q6PEY2+Q13885+Q9BVA1+Q9BUF5). The data set can be described thus: Induction of microtubule damage in human MCF7 cells incubated for 48 hrs by DAPI staining based immunofluorescence assay. Particulars: dose 0.5-4 nM. Type of data set: cell-based. The method in brief: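 Blocked with goat serum for 20 min, probed with anti-β-tubulin for 2 h, fluorescent secondary antibody and DAPI nuclear stain, imaged by laser confocal microscopy.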

Data set [1] concerns the target Tubulin beta (Homo sapiens) (UniProt P68371+Q9H4B7+Q13509+P04350+Q3ZCM7+P07437+Q13885+Q9BVA1+Q9BUF5+A6NNZ2). The data set can be described thus: Inhibition of beta-tubulin polymerization in human MCF7 cells assessed as inhibition of EBI-beta-tubulin adduct formation at 1 to 4 nM measured after 2 hrs by Western blot-based EBI competition assay. Type of data set: cell-based. Conditions: dose 1-4 nM. For orientation: In western blotting, separated proteins are transferred to a membrane and probed.

Data set [2] deals with MCF7. The data set can be described thus: Induction of mitochondrial membrane potential loss in human MCF7 cells at 0.5 nM measured after 24 hrs by JC-1 staining based flow cytometry analysis (reference value: 3.01%). The format is functional. In general terms: A flow cytometer gives signals particle by particle.
The subject of data set [3] is MCF7. The data set can be described thus: Inhibition of AhR signalling in human MCF7 cells assessed as reduction in AhR level incubated for 24 hrs by Western blot analysis. Type of data set: functional, cell-based. Conditions: dose 1-4 nM. The method in brief: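 MCF-7 cells seeded 4 × 10⁵ per well, grown 24 h, then exposed to DMSO or 1, 2, 4 nM for 24 h; BAY 2416964 served as AhR antagonist reference. Lysates adjusted to 3 mg/mL protein by BCA, resolved on 4−20% SDS-PAGE, immunoblotted; AhR and CYP1A1 bands normalized to GAPDH. Three independent runs.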

In data set [4] the test system is MCF7. As to the kind of experiment: Induction of mitochondrial membrane potential loss in human MCF7 cells at 1 nM measured after 24 hrs by JC-1 staining based flow cytometry analysis (reference value: 3.01%). Type of data set: functional.
Data set [5] deals with MCF7. The data set can be described thus: Antiproliferative activity against human MCF7 cells assessed as cell growth inhibition at 2 nM in presence of DMBA. The format is functional, cell-based.
Data set [6] concerns MCF7. As to the kind of experiment: Induction of apoptosis in human MCF7 cells assessed as necrotic cells at 2 nM measured after 24 hrs in presence of DMBA by Annexin V-FITC and PI staining based flow cytometry assay (reference value: 0.9%). The format is functional.
Data set [7] has as its system MCF7. The data set can be described thus: Induction of apoptosis in human MCF7 cells assessed as viable cells at 2 nM measured after 24 hrs by Annexin V-FITC and PI staining based flow cytometry assay (reference value: 96.5%). The format is functional. Particulars: read-out: Activity.
Data set [8] concerns MCF7. As to the kind of experiment: Induction of apoptosis in human MCF7 cells assessed as necrotic cells at 2 nM measured after 24 hrs by Annexin V-FITC and PI staining based flow cytometry assay (reference value: 0.9%). The format is functional.
Data set [9] in a line: Toxicity in BALB/c nude mouse xenografted with human MCF7 cells assessed as effect on lung at 0.5 to 1 mg/kg, iv administered every 2 days for 21 days by H and E staining based assay. The format is organism-based. Particulars: in vivo, 504 h, dose 0.5-1 mg/kg, time 21 day. In outline: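 Nude mice given 6 × 10⁶ MCF-7 cells subcutaneously on right flank; after 7 days randomized, eight per group. iv dosing every 2 days at 0.5 or 1 mg/kg; vehicle 10% DMSO/5% Tween 80/85% saline; paclitaxel 10 mg/kg and CA-4 20 mg/kg references. Body weight every 2 days; killed after 21 days; organs fixed, paraffin-sectioned, H&E stained.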

For orientation: pIC50 means −log10 of the IC50, conventionally taken in molar units. Take `Cc1nc(N(C)c2ccc3c(c2)cc(C)n3C)c2ccccc2n1`: in the data set on MCF-10A, the pIC50 is 8.03. Also, the Activity result on Tubulin (Homo sapiens) is “Dose-Dependent Effect”; with MCF7 [2], 6.49%; with MCF7 [4], 6.49%; in the data set with MCF7 [6] it was 5.6%; in the data set on MCF7 [8], 8.3%; in [9], “Non-Toxic”. In data set [1], the inhibition entry is “Active”. For the same compound, the inhibition entry in the data set with MCF7 [3] was “Dose-Dependent Effect”. Also, the outcome with MCF7 [5] was Active. The viability at 0.002 µM in the data set with MCF7 [7] turned out to be 40.1%.

Source of the values: ChEMBL document CHEMBL5030534, “Discovery of Novel Anti-Breast-Cancer Inhibitors by Synergistically Antagonizing Microtubule Polymerization and Aryl Hydrocarbon Receptor Expression” (J Med Chem, 2021).
